Assay outcomes deposited in PubChem BioAssay by several laboratories.
MC4R antagonist: blocks human MC4R cAMP signaling. P32245. MC4R-expressing cells, MTII-stimulated cAMP, LANCE TR-FRET. inhibition, % at 6.5 µM. actives 0.48% (n = 360,000);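 active = inhibition above its plate's cutoff, the mean of tested wells on that plate plus 3 SD, cut at about 29% in these data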;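 also: 0% = Melanotan II alone and 100% = Melanotan II plus saturating MCL0020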
Target sequence (P32245 whole entry, looked up): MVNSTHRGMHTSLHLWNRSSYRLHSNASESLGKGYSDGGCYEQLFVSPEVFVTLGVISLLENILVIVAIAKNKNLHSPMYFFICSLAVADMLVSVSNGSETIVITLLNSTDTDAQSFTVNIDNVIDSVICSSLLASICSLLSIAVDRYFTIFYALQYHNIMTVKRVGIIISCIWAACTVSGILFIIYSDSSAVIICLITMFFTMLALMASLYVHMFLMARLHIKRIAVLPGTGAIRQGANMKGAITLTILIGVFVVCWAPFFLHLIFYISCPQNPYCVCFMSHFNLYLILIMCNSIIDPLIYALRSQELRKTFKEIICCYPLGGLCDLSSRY
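Assay system: human MC4R-expressing U2OS cells; reagent: Melanotan II stimulation of cells; dosing: 6.5 µM single dose; timing: compound 30 min, challenge 1 h, detection 1 h; signal: TR-FRET cAMP assay; replicates: one well per compound, no replicates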
MPTP inh: blocks calcium-induced mitochondrial swelling | isolated mouse mitochondria, Ca2+ swelling absorbance, 30 min | inhibition, % at 10 µM | actives 1.4% (n = 360,000) | AID 602449;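 active = inhibition of 50% or more, scaled per plate between neutral and stimulator controls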;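 also: 0% = DMSO wells given calcium and 100% = 1 mM EGTA wells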
ATG4B inh: ATG4B (human) cysteine protease inhibition; Q9Y4P1; ATG4B cleavage of LC3-PLA2, NBD-HPC fluorescence, 1 h; inhibition, % at 8.33 µM; actives 0.51% (n = 340,000); AID 504462; in the data active = inhibition above about 40%
MC4R ag barr: human MC4R agonism via beta-arrestin; P32245; U2OS MC4R beta-arrestin complementation, luminescence; percent of melanotan II response, DMSO zero; activation, % at 8.9 µM; actives 0.98% (n = 360,000); AID 540308;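 active = activation above a per-plate cutoff, the mean activation of sample wells on that plate plus 3 SD, cut at about 8% in these data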
SMARCA2 act: SMARCA2 function activation, primary screen; AID 652017; MG213 cells, MMTV-luciferase reporter, dexamethasone, overnight; activation, % at 9.1 µM; actives 1% (n = 370,000); in the data active = activation above about 7.8%;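 also: 0% = vehicle wells and 100% = reference activator wells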
cAMP nonselect: counter-screen for MC4R antagonists: nonselective cAMP signaling inhibitors. shares compounds with MC4R antagonist. parental U2OS, forskolin cAMP, LANCE TR-FRET. inhibition, % at 6.5 µM. actives 26% (n = 1,600);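 active = mean inhibition over triplicates above the low-control well mean plus 3 SD, set per campaign, cut at about 13% in these data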;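 also: signal is single emission at 671 nm which falls as cellular cAMP rises; 0% = forskolin-stimulated wells and 100% = buffer without forskolin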
MC4R cAMP antag: human MC4R cAMP antagonism confirmation | shares compounds with MC4R antagonist | MC4R-expressing cells, MTII-stimulated cAMP, TR-FRET | inhibition, % at 6.5 µM | actives 27% (n = 1,600) | AID 602195; in the data active = inhibition above about 29%;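 also: 0% = agonist stimulated wells alone and 100% = agonist stimulated wells plus saturating reference antagonist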
Numbers without * were called inactive; / = no result shown; + = active, no number. The list is not random: actives were taken first. Their share in the collection is about 4.1%.

SMILES	MC4R antagonist	MPTP inh	ATG4B inh	MC4R ag barr	SMARCA2 act	cAMP nonselect	MC4R cAMP antag
O=[N+]([O-])/C(=C\Nc1ccccc1Cl)S(=O)(=O)c1ccccc1	13.8	-1.5	/	1.7	/	/	/
COC(=O)c1cc2c(c3c4cc(F)ccc4n(S(=O)(=O)c4ccccc4)c13)C(=O)N(C)C2	/	/	/	/	-2.5	/	/
Cc1ccc(S(=O)(=O)N2CCCCC2)cc1NC(=O)CSc1ncnc2ccccc12	16.3	4.7	-1.4	1.1	-6.7	/	/
O=C(OC12CCCN(C1)/C(=C/c1ccc(Cl)cc1)C2)c1cccc(F)c1 (stereo not given)	/	/	/	/	-0.3	/	/
CN(C)c1ccc(-n2cccc2/C=C/[N+](=O)[O-])cc1	38.9*	-1.0	-6.2	2.5	-4.7	8.7	30.8*
CCC(C)Nc1nc(Cl)nc(N(C#N)CN2C(=O)c3ccccc3S2(=O)=O)n1 (stereo not given)	47.6*	0.8	1.1	-1.2	6.4	22.8*	39.8*
C[C@@H]1CNC(=O)c2c(C(=O)N3CCN(c4ccccc4)CC3)ncn21	/	/	/	/	-2.0	/	/
O=C(N/N=C/c1ccc(Br)s1)c1ccco1	7.3	1.2	5.6	0.8	-1.4	/	/
COc1ccc(CNC(=O)COC(=O)[C@H](Cc2c[nH]c3ccccc23)NC(=O)c2cccs2)cc1	42.7*	1.4	-21.9	-2.8	0.9	22.4*	13.9
CCCc1cnc(N2CCN(C(=O)c3ccc(F)cc3)CC2)nc1	6.6	-0.2	-11.7	-0.8	-0.5	/	/
CN(C)C(=O)N1CCN(C(=O)[C@H]2O[C@@H](n3ccc(N)nc3=O)[C@H](O)[C@@H]2O)CC1	/	/	/	/	1.6	/	/
COc1ccc(N2CCN(C(=O)CSc3nnc4n3C(C)(C)Cc3ccccc3-4)CC2)cc1	-3.6	17.1	-9.1	-1.4	-4.2	/	/
CSc1ccccc1C(=O)Nc1c(C)cccc1C	31.9*	1.4	4.3	1.8	-0.6	-2.1	-11.1
C[C@H]1COc2cccc(F)c2S(=O)(=O)N1C	/	/	/	/	-0.7	/	/
N#Cc1ccc(Cn2ccnc2C(=O)Nc2ccccc2)cc1	8.0	0.5	2.5	-1.2	-1.3	/	/
O=C(COC(=O)CNC(=O)c1cccc(F)c1)NCCC1=CCCCC1	28.5*	1.2	-4.7	-0.6	-1.4	18.3*	40.4*
O=C(N[C@H](C(=O)N1CCC[C@H]1C(=O)NCc1ccccc1)c1ccccc1)C1CCCC1	/	/	/	/	-2.3	/	/
COC(=O)COc1ccc(S(=O)(=O)N2CCN(c3ccccc3F)CC2)cc1	41.8*	1.2	8.6	-0.8	-4.0	13.9*	33.3*
CCCCN1C(=O)N2Cc3ccc(C)cc3C2CS1(=O)=O (stereo not given)	/	/	/	/	1.7	/	/
COC(=O)[C@]12C[C@H](CC(=O)NCCCCc3ccccc3)C(=O)N(CCC3=CCCCC3)C1=C[C@H](C(C)(C)C)O[C@@H]2C	/	/	/	/	-6.1	/	/
Cc1ccc2c(c1)c1c3n2CCN(C(=O)CCl)C3CCC1 (stereo not given)	38.4*	0.2	8.2	0.7	-5.1	5.4	29.0*
COCCNC(=S)N/N=C/c1ccccc1C(=O)O	-1.2	-0.2	-6.6	0.1	7.4	/	/
CSCCC(NC(=O)c1ccc([N+](=O)[O-])cc1Cl)C(=O)OC(C)C(=O)NCc1ccco1 (stereo not given)	28.7*	-1.1	8.4	-2.1	-0.4	8.5	18.4
Cc1ccccc1N1C(=O)c2cccc([N+](=O)[O-])c2C1=O	32.0*	0.3	-1.7	-1.1	-1.8	14.4*	11.6
O=C(Oc1ccc(C(=S)N2CCOCC2)cc1)c1ccc([N+](=O)[O-])cc1	34.5*	6.4	4.7	0.5	-0.1	-1.1	-17.6
SMILES	MC4R antagonist	MPTP inh	ATG4B inh	MC4R ag barr	SMARCA2 act	cAMP nonselect	MC4R cAMP antag
Cc1cc(C)nc(NS(=O)(=O)c2ccc(NC(=O)CSc3nc(-c4ccccc4)c(C#N)c(=O)[nH]3)cc2)n1	36.4*	-0.6	6.8	-1.8	-2.8	16.8*	26.3
COC(=O)C=C1CCC2C3CCC4=CC(=O)C(Br)CC4(C)C3C(=O)CC12C (stereo not given)	30.8*	-1.0	1.0	-1.0	-3.7	2.5	21.9
COC(=O)c1ccc(CN2CCc3ccc(NC(=O)c4ccncc4)cc3C2)cc1	29.0*	1.7	0.7	0.3	-5.2	3.2	-1.2
COC(=O)[C@]12C[C@H](CC(=O)NCCC(C)C)C(=O)N(Cc3ccc4c(c3)OCO4)C1=C[C@H](C(C)(C)C)O[C@@H]2C	/	/	/	/	-2.3	/	/
Cc1ccccc1OCC(=O)Nc1sc(C(=O)Nc2cccc(C)c2C)c(C)c1C#N	105.0*	0.5	13.9	-0.2	/	1.6	-3.1
CCc1ccc(C(C(=O)NCc2ccc(F)cc2)N(C(=O)c2csnn2)C2CC2)cc1 (stereo not given)	28.8*	1.1	3.2	2.5	-1.9	3.4	2.6
CCOc1cc(NC(=S)NCC2CCCO2)c(OCC)cc1NC(=O)c1ccccc1C (stereo not given)	29.8*	1.0	-1.1	-0.5	-3.2	-8.3	-16.4
O=C(NNC(=S)Nc1ccc(F)cc1)c1cccc([N+](=O)[O-])c1	10.4	22.6	18.2	-0.3	-1.4	/	/
COCCCNC(=O)C[C@H]1C[C@@]2(C(=O)OC)C(=C[C@H](C3CCCC3)O[C@@H]2C)N(Cc2ccccc2)C1=O	/	/	/	/	-6.7	/	/
CCN(CC)c1ccc(C2Nc3cccc4cccc(c34)N2)c(O)c1	32.6*	0.3	-8.5	0.5	5.4	3.2	29.1*
CN[C@H]1C[C@H]2c3[nH]c4cccc(-c5ccc6c(c5)OCO6)c4c3CCN2C[C@H]1[C@H](C)O	/	/	/	/	1.5	/	/
CCc1ccc(NC(=O)C(=O)NCCN2CCN(S(=O)(=O)c3ccccc3)CC2)cc1	31.5*	-0.7	2.8	0.4	-0.4	3.9	7.7
O=C(Nc1nnc(Cc2ccccc2F)s1)c1ccccc1Cl	1.2	1.2	20.1	0.2	1.5	/	/
CNC(C)c1ccc(S(N)(=O)=O)cc1 (stereo not given)	37.8*	0.5	-0.2	-0.7	-3.0	-3.4	1.7
CC(C)C1C(c2ccccc2)N(C)C(c2ccccc2)CC1(O)c1ccccc1 (stereo not given)	28.5*	3.2	4.8	2.0	1.0	2.9	25.5
Cc1ccc2nc(N3C(=O)C(O)=C(C(=O)c4ccc(C)o4)C3c3cccc(O)c3)sc2c1 (stereo not given)	31.4*	-1.6	-9.7	0.3	0.0	1.8	13.3
c1ccc(-c2nnc(OCc3cccnc3)c3ccccc23)cc1	28.6*	-1.0	-3.1	-1.6	-3.5	2.6	11.2
CS(=O)(=O)N1CCN(c2ccnc3cc(Cl)ccc23)CC1	-5.8	0.5	-6.1	3.3	-3.2	/	/
